ChEMBL document CHEMBL1152571, “Synthesis and biological evaluation of 4-fluoroproline and 4-fluoropyrrolidine-2-acetic acid derivatives as new GABA uptake inhibitors” (Bioorg Med Chem, 2009)
pIC50: −log10 of the molar value.

Experiments:
[1] = target: Sodium- and chloride-dependent GABA transporter 1 (Mus musculus, UniProt P31648); assay: Inhibition of GAT1 in mouse D8 cells assessed as [3H]GABA transport by liquid scintillation counting; type: cell-based
How it was run: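 D8 cells expressing mouse GAT-1 were grown in RPMI 1640 with 10% FBS to near confluence (about 60,000 cells/well), rinsed with PBS and preincubated 10 min at room temperature in HBSS. [3H]GABA was added (151 nM final) for 20 min at room temperature. Uptake was stopped by aspiration and three rapid cold-PBS washes, and cells were lysed in 2 N NaOH. Uptake was counted by scintillation, giving IC50.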

GABA transporter 3 = target: T1, GABA transporter 3 (Mus musculus, UniProt P31649); assay: Inhibition of GAT3 in mouse D8 cells assessed as [3H]GABA transport by liquid scintillation counting; type: cell-based
T1 sequence (P31649 whole entry): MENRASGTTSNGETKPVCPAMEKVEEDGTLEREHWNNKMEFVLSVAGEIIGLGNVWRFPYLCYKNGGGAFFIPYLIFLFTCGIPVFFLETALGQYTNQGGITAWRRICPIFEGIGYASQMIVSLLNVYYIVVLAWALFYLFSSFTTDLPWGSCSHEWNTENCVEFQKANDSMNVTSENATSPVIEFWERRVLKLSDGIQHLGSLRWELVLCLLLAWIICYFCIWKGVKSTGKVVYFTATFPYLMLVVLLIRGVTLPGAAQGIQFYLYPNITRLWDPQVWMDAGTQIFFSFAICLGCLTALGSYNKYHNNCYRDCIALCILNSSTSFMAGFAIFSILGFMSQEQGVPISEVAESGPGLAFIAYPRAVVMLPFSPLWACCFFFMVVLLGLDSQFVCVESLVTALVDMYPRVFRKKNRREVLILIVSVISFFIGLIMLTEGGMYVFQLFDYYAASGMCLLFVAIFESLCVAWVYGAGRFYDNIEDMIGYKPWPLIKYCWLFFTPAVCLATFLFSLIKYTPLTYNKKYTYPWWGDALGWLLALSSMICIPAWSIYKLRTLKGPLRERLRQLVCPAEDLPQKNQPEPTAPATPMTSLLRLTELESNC

Row | Compound | pIC50 [1] | pIC50 (GABA transporter 3)
1 | Cc1ccsc1C(=CCCN1C[C@@H](O)C[C@H]1CC(=O)O)c1sccc1C | 5.29 | –
2 | O=C(O)C[C@@H]1C[C@@H](O)CN1CCC=C(c1ccccc1)c1ccccc1 | 5.48 | < 4.00
3 | Cc1ccsc1C(=CCCN1C[C@@H](F)C[C@H]1C(=O)O)c1sccc1C | 4.74 | –
4 | O=C(O)C[C@@H]1C[C@H](O)CN1CCC=C(c1ccccc1)c1ccccc1 | 5.31 | –
5 | O=C(O)[C@@H]1CCCN1CCC=C(c1ccccc1)c1ccccc1 | 5.59 | 3.51
6 | O=C(O)C[C@@H]1CCCN1CCC=C(c1ccccc1)c1ccccc1 | 6.40 | 4.19
7 | O=C(O)[C@@H]1C[C@@H](O)CN1CCC=C(c1ccccc1)c1ccccc1 | 4.10 | < 4.00
8 | O=C(O)[C@@H]1C[C@@H](F)CN1CCC=C(c1ccccc1)c1ccccc1 | 4.17 | –
9 | O=C(O)C[C@H]1C[C@@H](F)CN1CCC=C(c1ccccc1)c1ccccc1 | 5.40 | –
10 | Cc1ccsc1C(=CCCN1C[C@@H](F)C[C@@H]1CC(=O)O)c1sccc1C | 5.31 | –
11 | O=C(O)[C@@H]1C[C@H](F)CN1CCC=C(c1ccccc1)c1ccccc1 | < 4.00 | –
12 | Cc1ccsc1C(=CCCN1C[C@H](F)C[C@@H]1CC(=O)O)c1sccc1C | 5.53 | –
13 | Cc1ccsc1C(=CCCN1CCC[C@H]1CC(=O)O)c1sccc1C | 6.47 | 4.58
14 | Cc1ccsc1C(=CCCN1CCC[C@H]1C(=O)O)c1sccc1C | 6.19 | –
15 | Cc1ccsc1C(=CCCN1C[C@H](O)C[C@H]1CC(=O)O)c1sccc1C | 5.50 | < 4.00
16 | Cc1ccsc1C(=CCCN1C[C@H](F)C[C@H]1C(=O)O)c1sccc1C | 4.89 | –
17 | O=C(O)C[C@H]1C[C@H](F)CN1CCC=C(c1ccccc1)c1ccccc1 | 5.24 | –
18 | Cc1ccsc1C(=CCCN1CCC[C@@H](C(=O)O)C1)c1sccc1C [TIAGABINE] | 6.72 | –
